Experimental findings from ChEMBL document CHEMBL1152635, “Pyranonaphthoquinone derivatives of eleutherin, ventiloquinone L, thysanone and nanaomycin A possessing a diverse topoisomerase II inhibition and cytotoxicity spectrum” (2009) are described below.

Converted amounts (≈) assume the structure as drawn. The source made the active and inactive calls. The rule behind the calls is not given here.

For orientation: MIC50 means the lowest concentration that inhibits either 50% of growth or 50% of the strains tested, depending on the study. Higher therefore signals weaker potency.

In experiment [1] the target is DNA topoisomerase 2-alpha (Homo sapiens) (UniProt P11388). As to the kind of experiment: Inhibition of human topoisomerase 2alpha-mediated kinetoplast DNA decatenation at 100 uM. The method in brief: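 Incubation was 60 min at 37 °C, then SDS stop and proteinase K (55 °C, 30 min). Samples ran on 1% agarose containing ethidium bromide. Activity was scored as the ratio of nicked plus supercoiled minicircles to kDNA.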
Sequence of DNA topoisomerase 2-alpha (Homo sapiens) (P11388 whole entry): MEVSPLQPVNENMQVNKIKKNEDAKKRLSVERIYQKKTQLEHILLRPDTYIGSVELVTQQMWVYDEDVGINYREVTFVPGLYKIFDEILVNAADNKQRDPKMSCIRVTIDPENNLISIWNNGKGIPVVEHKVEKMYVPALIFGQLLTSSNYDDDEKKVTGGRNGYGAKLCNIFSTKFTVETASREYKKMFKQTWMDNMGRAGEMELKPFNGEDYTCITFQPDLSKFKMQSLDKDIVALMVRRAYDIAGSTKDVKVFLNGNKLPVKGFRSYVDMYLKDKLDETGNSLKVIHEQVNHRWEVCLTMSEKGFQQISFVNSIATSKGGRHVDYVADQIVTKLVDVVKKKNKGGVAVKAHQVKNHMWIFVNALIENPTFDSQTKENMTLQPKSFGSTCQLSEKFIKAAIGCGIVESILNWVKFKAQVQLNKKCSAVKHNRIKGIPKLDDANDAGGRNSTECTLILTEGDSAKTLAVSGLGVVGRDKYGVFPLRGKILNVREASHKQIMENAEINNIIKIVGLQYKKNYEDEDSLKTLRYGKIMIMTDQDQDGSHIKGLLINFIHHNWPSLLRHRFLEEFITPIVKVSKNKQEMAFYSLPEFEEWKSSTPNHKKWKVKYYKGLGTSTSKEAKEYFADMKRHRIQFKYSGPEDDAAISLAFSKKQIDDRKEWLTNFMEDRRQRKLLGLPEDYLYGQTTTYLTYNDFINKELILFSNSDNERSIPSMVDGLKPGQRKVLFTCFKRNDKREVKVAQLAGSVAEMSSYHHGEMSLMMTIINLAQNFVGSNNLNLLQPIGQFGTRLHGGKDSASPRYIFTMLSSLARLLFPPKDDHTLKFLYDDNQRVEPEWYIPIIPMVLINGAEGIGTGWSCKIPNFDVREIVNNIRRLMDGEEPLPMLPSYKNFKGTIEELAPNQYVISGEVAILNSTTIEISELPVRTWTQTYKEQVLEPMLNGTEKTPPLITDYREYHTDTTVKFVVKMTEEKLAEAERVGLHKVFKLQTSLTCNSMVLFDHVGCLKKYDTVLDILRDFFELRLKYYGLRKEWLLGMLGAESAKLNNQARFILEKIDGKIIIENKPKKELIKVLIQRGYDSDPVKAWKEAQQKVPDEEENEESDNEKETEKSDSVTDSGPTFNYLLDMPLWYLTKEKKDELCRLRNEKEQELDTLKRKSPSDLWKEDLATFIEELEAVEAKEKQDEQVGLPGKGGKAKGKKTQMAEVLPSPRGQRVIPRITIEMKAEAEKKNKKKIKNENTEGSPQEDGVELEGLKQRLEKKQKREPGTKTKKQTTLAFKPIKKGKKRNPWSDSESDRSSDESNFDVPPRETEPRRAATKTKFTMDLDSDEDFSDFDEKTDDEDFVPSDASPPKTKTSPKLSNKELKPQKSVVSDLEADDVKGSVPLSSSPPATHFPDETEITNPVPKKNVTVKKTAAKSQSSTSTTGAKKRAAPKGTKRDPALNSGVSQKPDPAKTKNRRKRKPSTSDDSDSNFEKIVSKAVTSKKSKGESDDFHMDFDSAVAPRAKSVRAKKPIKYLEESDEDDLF

The test system of the next experiment is Nucleic Acid. As to the kind of experiment: Induction of DNA intercalation in pRYG DNA at 100 uM by agarose gel electrophoresis. Format: nucleic-acid assay.
Experiment [2] addresses T1, Type II restriction enzyme XhoI (Xanthomonas vasicola) (UniProt Q9KVZ7).
T1 sequence (whole entry): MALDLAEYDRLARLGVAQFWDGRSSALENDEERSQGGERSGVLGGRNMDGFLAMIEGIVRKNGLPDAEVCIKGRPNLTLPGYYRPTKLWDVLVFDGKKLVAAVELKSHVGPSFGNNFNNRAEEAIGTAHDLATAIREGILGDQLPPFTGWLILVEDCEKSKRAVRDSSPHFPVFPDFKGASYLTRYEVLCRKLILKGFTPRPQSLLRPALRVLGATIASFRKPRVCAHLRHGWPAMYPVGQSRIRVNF
Nature of the experiment: Inhibition of Xanthomonas vasicola XhoI assessed as pBSKS cleavage at 100 uM by endonuclease assay. The method in brief:
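Plasmid pBluescript with 1 unit XhoI in place of topoisomerase, using the relaxation protocol: 0.5 mM ATP, Tris-HCl/KCl/NaCl/EDTA/MgCl2/glycerol buffer pH 8.0, 1% DMSO, 37 °C for 60 min. The reaction was quenched with SDS/EDTA and treated with proteinase K. Products were resolved on 1% agarose in TBE.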

The subject of a further experiment is Saccharomyces cerevisiae. As to the kind of experiment: Growth inhibition of Saccharomyces cerevisiae BY4741 after 24 hrs. To be noted: for MIC50: BY4741, 24 h. In kind it is functional. The essentials: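 BY4741 grown overnight at 30 °C in YPD and taken at log phase (~0.6 OD660/ml), then diluted into fresh YPD at 0.01 OD660/ml. Compounds were given in 1% DMSO at twofold steps from 1 to 128. Growth at 30 °C for 24 h was read as OD660 and normalised to a DMSO-only control. MIC50 (50% growth inhibition) was derived from relative growth versus log10 concentration.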

The target in experiment [3] is DNA topoisomerase 2-alpha (Homo sapiens) (UniProt P11388). Nature of the experiment: Inhibition of human topoisomerase 2alpha-mediated relaxation of double-stranded pRYG DNA at 100 uM by agarose gel electrophoresis. The essentials:
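Purified human topoisomerase IIα (3 units) was added last. Incubation was 37 °C for 60 min, quenched with 1% SDS/25 mM EDTA, then proteinase K. Products ran on 1% agarose in TBE without ethidium bromide and were stained afterward.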

For the molecule `COc1cc(OC)c2c(c1)C(=O)C1=C(C2=O)[C@@H](C)O[C@@H](C)C1`, the inhibition entry in experiment [1] is “Active”. Also, the outcome in the experiment on Nucleic Acid was inactive. The inhibition entry in experiment [2] is “inactive”.
For the molecule `C[C@H]1O[C@@H](CC(=O)O)CC2=C1C(=O)c1ccccc1C2=O`, the inhibition result in experiment [1] is “Active”. Moreover, the result in the experiment with Nucleic Acid was inactive. In addition, the inhibition result in experiment [2] is “inactive”. In the experiment with Saccharomyces cerevisiae, the MIC50 was 5 µM (≈ 1.43 µg/mL).
For the molecule `CC(C)Oc1cc(OC(C)C)c2c(c1)C(=O)C1=C(CO[C@@H](C)C1)C2=O`, the inhibition entry in experiment [1] and in experiment [3] was “Active” throughout. For the same molecule, the result in the experiment with Nucleic Acid was inactive. Moreover, the inhibition result in experiment [2] was “inactive”.
Turning to `C[C@H]1CC2=C(CO1)C(=O)c1c(O)cc(O)cc1C2=O`, the inhibition entry in experiment [1] and in experiment [3] was “Active” throughout. Moreover, the outcome with Nucleic Acid was inactive. The inhibition result in experiment [2] is “inactive”. In addition, the MIC result in the experiment on Saccharomyces cerevisiae was “Active”.
Turning to `COc1cc(O)c2c(c1)C(=O)C1=C(C2=O)[C@@H](C)O[C@@H](C)C1`, the inhibition entry in experiment [1] is “Active”. The inhibition result in experiment [3] and in experiment [2] was “inactive” in each case. In addition, in the experiment with Nucleic Acid, the result was inactive. Also, the MIC50 against Saccharomyces cerevisiae is 5 µM (≈ 1.44 µg/mL).
Take `COc1cccc2c1C(=O)C1=C(C[C@H](C)O[C@@H]1C)C2=O`: the inhibition result in experiment [1] was “Active”. The inhibition result in experiment [3] and in experiment [2] was “inactive” throughout. Besides, the outcome in the experiment on Nucleic Acid was inactive. This molecule displayed an MIC50 against Saccharomyces cerevisiae of 80 µM (≈ 21.8 µg/mL).
Consider `COc1cc([C@@H]2c3cc4c(cc3[C@@H](O[C@@H]3O[C@@H]5CO[C@@H](C)O[C@H]5[C@H](O)[C@H]3O)[C@H]3COC(=O)[C@H]23)OCO4)cc(OC)c1O`, for which the inhibition result in experiment [3] was “Active”. Also, the outcome with Nucleic Acid was inactive. The inhibition result in experiment [2] is “inactive”.
Turning to `COc1cc(O)c2c(c1)C(=O)C1=C(CO[C@@H](C)C1)C2=O`, the inhibition result in experiment [1] and in experiment [3] was “Active” each time. For the same molecule, in the experiment on Nucleic Acid, the outcome was inactive. In addition, the inhibition result in experiment [2] is “inactive”.
For `C[C@H]1CC2=C(C(=O)c3c(O)cc(O)cc3C2=O)[C@H](O)O1`, in experiment [1], the inhibition entry is “Active”. Further, the inhibition result in experiment [3] and in experiment [2] was “inactive” in each case. In the experiment on Nucleic Acid, the result was inactive. In the experiment with Saccharomyces cerevisiae, the MIC entry was “inactive”.
Consider `C[C@H]1CC2=C(C(=O)c3c(O)cccc3C2=O)[C@@H](C)O1`, for which the inhibition result in experiment [1] was “Active”. Also, in the experiment with Nucleic Acid, the outcome was inactive. Further, the inhibition result in experiment [2] is “inactive”. The MIC entry in the experiment with Saccharomyces cerevisiae was “Active”.
Turning to `C[C@@H]1CC2=C(C(=O)c3ccccc3C2=O)[C@H](C)O1`, the inhibition entry in experiment [1] is “Active”. Further, in the experiment with Nucleic Acid, the result was inactive. Besides, the inhibition entry in experiment [2] is “inactive”. For the same molecule, in the experiment with Saccharomyces cerevisiae, the MIC entry was “Active”.
For `COc1cc(OC)c2c(c1)C(=O)C1=C(CO[C@@H](C)C1)C2=O`, the inhibition result in experiment [1] and in experiment [3] was “Active” in each case. Besides, the outcome with Nucleic Acid was inactive. For the same molecule, the inhibition entry in experiment [2] is “inactive”.
For `C[C@H]1CC2=C(C(=O)c3ccccc3C2=O)[C@@H](C)O1`, the inhibition result in experiment [1] is “Active”. Further, in the experiment with Nucleic Acid, the outcome was inactive. The inhibition entry in experiment [2] is “inactive”. The MIC result with Saccharomyces cerevisiae was “Active”.
Turning to `Cc1c2ccncc2c(C)c2c1[nH]c1ccccc12`, the inhibition result in experiment [3] was “Active”. The result in the experiment with Nucleic Acid was Active. For the same molecule, the inhibition entry in experiment [2] was “inactive”.
For `C[C@H]1CC2=C(C(=O)c3ccccc3C2=O)[C@H](O)O1`, in experiment [1], the inhibition result is “Active”. In the experiment on Nucleic Acid, the result was inactive. Moreover, the inhibition entry in experiment [2] is “inactive”. Besides, the MIC entry in the experiment with Saccharomyces cerevisiae is “Active”.
As for `COc1ccc2c(c1)C(=O)C1=C(C[C@H](CC(=O)O)O[C@@H]1C)C2=O` (racemic), the inhibition entry in experiment [1] and in experiment [3] was “Active” throughout. Moreover, the result in the experiment with Nucleic Acid was inactive. The inhibition entry in experiment [2] is “inactive”. Moreover, the MIC result in the experiment on Saccharomyces cerevisiae was “Active”.
